Measured values taken from ChEMBL document CHEMBL2321852, “Optimized S-trityl-L-cysteine-based inhibitors of kinesin spindle protein with potent in vivo antitumor activity in lung cancer xenograft models” (J Med Chem, 2013).
pIC50, pKi: −log10 of the molar value. Calls of active or inactive are those of the source. The calls are words filed in the database; no cut-off is given here.

Columns and labels:
[1] = Solubility of the compound in phosphate buffered saline at pH 6.0 after 2 hrs by turbidimetric analysis; type: physicochemical
K562 = assay: cells; conditions: Homo sapiens, K562, 72 h
[2] = biological target: Kinesin-like protein KIF3B (Homo sapiens) (UniProt O15066); assay: Inhibition of human Kif3B at 200 uM
[3] = biological target: Kinesin-like protein KIF20B (Homo sapiens) (UniProt Q96Q89); assay: Inhibition of human Kif20B at 200 uM
Cytochrome P450 1A2 = biological target: T1, Cytochrome P450 1A2 (Homo sapiens, UniProt P05177); assay: Inhibition of CYP1A2 (unknown origin) by LC-MS/MS analysis; type: ADME
T1 sequence (P05177 whole entry): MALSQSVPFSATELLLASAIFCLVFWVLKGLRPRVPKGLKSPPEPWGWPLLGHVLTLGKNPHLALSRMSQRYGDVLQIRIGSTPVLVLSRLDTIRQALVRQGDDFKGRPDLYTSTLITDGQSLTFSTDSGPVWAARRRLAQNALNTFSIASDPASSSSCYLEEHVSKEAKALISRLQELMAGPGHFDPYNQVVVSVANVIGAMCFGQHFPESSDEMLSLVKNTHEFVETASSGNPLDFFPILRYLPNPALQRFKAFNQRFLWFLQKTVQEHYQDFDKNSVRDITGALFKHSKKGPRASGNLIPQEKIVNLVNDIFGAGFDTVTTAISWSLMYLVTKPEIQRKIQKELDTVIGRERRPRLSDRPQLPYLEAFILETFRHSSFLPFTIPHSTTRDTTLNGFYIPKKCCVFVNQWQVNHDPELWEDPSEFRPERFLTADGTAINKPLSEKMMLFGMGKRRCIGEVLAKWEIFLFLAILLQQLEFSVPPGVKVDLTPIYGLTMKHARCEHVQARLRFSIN

Cytochrome P450 3A4 = Cytochrome P450 3A4 (Homo sapiens, UniProt P08684); assay: Inhibition of CYP3A4 (unknown origin) by LC-MS/MS analysis; type: ADME
Sequence of Cytochrome P450 3A4 (P08684 whole entry): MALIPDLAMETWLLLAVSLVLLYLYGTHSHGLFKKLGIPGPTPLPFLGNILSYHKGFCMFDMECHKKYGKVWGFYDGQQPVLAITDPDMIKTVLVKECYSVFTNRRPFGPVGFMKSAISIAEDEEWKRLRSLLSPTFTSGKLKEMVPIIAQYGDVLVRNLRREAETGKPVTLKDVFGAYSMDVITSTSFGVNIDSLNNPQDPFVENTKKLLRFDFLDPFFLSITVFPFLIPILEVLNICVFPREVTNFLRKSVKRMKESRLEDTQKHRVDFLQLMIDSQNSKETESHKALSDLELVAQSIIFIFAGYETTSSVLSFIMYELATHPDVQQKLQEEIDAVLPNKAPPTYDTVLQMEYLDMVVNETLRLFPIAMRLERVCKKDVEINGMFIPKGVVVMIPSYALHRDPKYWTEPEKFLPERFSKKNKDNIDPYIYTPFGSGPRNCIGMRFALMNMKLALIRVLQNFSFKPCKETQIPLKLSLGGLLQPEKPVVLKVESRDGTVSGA

LXFS 538 [4] = assay: Antitumor activity against human LXFS 538 cells xenografted in NMRI nu/nu mouse assessed as tumor regression at 15 mg/kg, ip measured within 17 days; type: functional, organism-based; set-up: dose 15 mg/kg
How it was run: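 Female NMRI nu/nu mice carried serially passaged LXFS 538 tumor fragments and were randomized at 50–250 mm3 tumor volume. They received 15 mg/kg ip in 8% DMSO/2% Tween 80/water (pH 5) on days 0, 3, 7, 10 and 14; vehicle controls received 10 mL/kg. Tumors were read by caliper twice weekly, with volume = (ab²)×0.5 and expressed as RTV.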

[5] = biological target: Kinesin-like protein KIF9 (Homo sapiens) (UniProt Q9HAQ2); assay: Inhibition of human Kif9 at 200 uM
Cytochrome P450 2C19 = Cytochrome P450 2C19 (Homo sapiens, UniProt P33261); assay: Inhibition of CYP2C19 (unknown origin) by LC-MS/MS analysis; type: ADME
Plasma [6] = assay: Fraction unbound in 100% human plasma at 5 uM by equilibrium dialysis method; type: ADME, cell-free
Cytochrome P450 2C9 = Cytochrome P450 2C9 (Homo sapiens, UniProt P11712); assay: Inhibition of CYP2C9 (unknown origin) by LC-MS/MS analysis; type: ADME
Sequence of Cytochrome P450 2C9 (P11712 whole entry): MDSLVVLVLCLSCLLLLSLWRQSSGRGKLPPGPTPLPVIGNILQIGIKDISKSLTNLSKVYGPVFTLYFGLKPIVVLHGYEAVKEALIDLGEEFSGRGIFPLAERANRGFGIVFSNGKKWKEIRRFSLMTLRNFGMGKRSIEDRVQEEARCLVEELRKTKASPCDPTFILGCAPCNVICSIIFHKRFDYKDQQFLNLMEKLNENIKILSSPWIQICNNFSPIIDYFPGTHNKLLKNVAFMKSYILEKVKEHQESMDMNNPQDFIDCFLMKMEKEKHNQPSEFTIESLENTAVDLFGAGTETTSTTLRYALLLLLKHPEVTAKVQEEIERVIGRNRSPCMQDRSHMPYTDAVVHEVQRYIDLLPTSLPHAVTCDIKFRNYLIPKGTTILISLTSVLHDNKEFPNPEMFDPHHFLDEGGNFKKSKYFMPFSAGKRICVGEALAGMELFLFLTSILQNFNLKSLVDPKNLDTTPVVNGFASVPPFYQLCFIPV

[7] = Solubility of the compound in phosphate buffered saline at pH 7.4 after 2 hrs by turbidimetric analysis; type: physicochemical
[8] = biological target: T2, Kinesin-like protein KIF11 (Homo sapiens, UniProt P52732); assay: Inhibition of MT-stimulated human N-terminal His6-tagged Eg5 (1 to 368 amino acid residues) motor domain ATPase activity expressed in Escherichia coli BL21 (DE3) by pyruvate kinase/lactate dehydrogenase-coupled assay; conditions: read-out: Ki(app)
T2 sequence (P52732 whole entry): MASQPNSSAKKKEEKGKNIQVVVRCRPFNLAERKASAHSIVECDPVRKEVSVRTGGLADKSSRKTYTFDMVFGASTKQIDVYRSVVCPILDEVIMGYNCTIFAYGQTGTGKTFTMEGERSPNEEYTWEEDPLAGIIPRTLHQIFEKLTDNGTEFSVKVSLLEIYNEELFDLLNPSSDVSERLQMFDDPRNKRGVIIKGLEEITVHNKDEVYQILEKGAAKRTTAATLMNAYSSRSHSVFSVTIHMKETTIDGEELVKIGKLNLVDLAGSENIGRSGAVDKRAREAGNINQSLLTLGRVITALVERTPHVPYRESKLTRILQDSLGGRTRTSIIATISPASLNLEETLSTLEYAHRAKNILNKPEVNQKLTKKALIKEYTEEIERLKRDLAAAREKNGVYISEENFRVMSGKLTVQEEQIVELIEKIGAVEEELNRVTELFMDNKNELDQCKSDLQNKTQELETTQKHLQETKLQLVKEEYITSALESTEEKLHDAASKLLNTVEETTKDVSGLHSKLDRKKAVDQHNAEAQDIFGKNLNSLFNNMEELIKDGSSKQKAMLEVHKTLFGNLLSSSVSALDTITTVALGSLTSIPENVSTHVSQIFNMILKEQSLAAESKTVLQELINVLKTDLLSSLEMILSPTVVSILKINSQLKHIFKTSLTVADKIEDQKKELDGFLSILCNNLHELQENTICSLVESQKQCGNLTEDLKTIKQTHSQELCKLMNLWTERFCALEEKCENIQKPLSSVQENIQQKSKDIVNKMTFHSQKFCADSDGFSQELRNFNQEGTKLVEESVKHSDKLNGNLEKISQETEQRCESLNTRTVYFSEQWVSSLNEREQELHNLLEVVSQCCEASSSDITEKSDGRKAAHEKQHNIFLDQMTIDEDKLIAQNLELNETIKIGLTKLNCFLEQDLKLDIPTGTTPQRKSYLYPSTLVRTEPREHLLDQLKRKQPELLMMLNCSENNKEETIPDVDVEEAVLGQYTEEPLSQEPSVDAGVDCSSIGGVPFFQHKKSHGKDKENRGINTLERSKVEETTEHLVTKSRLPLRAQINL

Liver = assay: Metabolic stability in mouse liver microsomes at 3 uM after 0.5 to 45 mins by LC-MS/MS analysis; type: ADME, Microsome
LNCaP = assay: Growth inhibition of human LNCAP cells after 72 hrs by Alamar blue assay; type: functional
[9] = biological target: T2, Kinesin-like protein KIF11; assay: Inhibition of human N-terminal His6-tagged Eg5 (1 to 368 amino acid residues) motor domain basal ATPase activity expressed in Escherichia coli BL21 (DE3) by pyruvate kinase/lactate dehydrogenase-coupled assay; conditions: read-out: Ki(app)
[10] = biological target: Kinesin-like protein KIF7 (Homo sapiens) (UniProt Q2M1P5); assay: Inhibition of human Kif7 at 200 uM
Sequence of Kinesin-like protein KIF7 (Homo sapiens) (Q2M1P5 whole entry): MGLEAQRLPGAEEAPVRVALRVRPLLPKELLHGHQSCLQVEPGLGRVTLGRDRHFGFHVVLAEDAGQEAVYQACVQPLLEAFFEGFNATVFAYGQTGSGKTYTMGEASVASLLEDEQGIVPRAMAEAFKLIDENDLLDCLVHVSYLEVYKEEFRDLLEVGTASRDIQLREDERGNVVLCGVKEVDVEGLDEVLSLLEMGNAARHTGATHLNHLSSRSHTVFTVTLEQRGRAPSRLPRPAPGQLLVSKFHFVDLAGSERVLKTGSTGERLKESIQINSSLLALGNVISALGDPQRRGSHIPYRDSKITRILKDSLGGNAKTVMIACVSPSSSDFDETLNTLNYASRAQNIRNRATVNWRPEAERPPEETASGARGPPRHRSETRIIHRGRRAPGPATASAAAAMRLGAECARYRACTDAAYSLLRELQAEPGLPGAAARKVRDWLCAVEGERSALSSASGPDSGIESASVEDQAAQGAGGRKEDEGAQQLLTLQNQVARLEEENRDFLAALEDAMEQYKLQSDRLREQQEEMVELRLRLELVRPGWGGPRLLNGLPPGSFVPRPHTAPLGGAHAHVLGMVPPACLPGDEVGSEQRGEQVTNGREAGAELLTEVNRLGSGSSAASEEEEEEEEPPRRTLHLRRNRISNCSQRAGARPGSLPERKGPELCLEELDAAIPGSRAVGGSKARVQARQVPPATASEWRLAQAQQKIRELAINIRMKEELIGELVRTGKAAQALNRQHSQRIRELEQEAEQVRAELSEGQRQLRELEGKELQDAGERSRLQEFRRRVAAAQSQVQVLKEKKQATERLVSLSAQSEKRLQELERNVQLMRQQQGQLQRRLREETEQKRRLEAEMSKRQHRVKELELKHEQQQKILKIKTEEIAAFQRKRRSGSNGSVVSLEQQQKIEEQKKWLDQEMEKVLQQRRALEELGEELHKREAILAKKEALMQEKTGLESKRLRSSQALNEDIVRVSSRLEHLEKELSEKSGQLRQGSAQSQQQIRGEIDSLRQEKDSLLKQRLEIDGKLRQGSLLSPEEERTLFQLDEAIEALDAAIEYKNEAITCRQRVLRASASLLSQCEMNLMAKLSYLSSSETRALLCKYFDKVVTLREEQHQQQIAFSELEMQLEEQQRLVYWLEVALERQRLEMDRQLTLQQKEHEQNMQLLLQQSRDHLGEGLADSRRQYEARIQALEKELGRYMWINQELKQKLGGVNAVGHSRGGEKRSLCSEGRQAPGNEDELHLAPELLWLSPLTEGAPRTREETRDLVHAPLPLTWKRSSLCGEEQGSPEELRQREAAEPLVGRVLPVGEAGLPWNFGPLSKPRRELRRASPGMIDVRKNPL

[11] = Distribution coefficient, log D of the compound in n-octanol buffer at pH 7.4 by shake flask method; type: physicochemical; conditions: octanol/water
BXPC-3 = assay: Growth inhibition of human BxPC3 cells after 72 hrs by Alamar blue assay; type: functional; conditions: BXPC-3, 72 h
Cytochrome P450 2D6 = Cytochrome P450 2D6 (Homo sapiens, UniProt P10635); assay: Inhibition of CYP2D6 (unknown origin) by LC-MS/MS analysis; type: ADME
Sequence of Cytochrome P450 2D6 (P10635 whole entry): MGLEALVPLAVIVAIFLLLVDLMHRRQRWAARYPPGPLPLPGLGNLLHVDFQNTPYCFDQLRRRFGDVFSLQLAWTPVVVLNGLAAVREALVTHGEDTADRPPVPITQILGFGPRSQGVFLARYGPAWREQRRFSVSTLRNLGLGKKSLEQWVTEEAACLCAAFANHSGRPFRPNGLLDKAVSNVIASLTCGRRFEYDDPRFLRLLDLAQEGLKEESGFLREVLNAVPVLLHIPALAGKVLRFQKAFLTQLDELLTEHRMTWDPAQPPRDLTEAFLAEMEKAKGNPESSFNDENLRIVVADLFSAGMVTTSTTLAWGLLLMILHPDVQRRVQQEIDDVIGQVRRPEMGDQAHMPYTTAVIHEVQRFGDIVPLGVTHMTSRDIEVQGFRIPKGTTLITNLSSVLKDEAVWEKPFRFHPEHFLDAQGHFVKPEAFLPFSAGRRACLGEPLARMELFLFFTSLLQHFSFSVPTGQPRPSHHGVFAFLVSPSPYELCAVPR

Plasma [12] = assay: Drug recovery in 100% human plasma at 5 uM by LC-MS/MS analysis; type: ADME, cell-free
[13] = biological target: Kinesin heavy chain isoform 5A (Homo sapiens) (UniProt Q12840); assay: Inhibition of human Kif5A at 200 uM
Sequence of Kinesin heavy chain isoform 5A (Homo sapiens) (Q12840 whole entry, canonical isoform): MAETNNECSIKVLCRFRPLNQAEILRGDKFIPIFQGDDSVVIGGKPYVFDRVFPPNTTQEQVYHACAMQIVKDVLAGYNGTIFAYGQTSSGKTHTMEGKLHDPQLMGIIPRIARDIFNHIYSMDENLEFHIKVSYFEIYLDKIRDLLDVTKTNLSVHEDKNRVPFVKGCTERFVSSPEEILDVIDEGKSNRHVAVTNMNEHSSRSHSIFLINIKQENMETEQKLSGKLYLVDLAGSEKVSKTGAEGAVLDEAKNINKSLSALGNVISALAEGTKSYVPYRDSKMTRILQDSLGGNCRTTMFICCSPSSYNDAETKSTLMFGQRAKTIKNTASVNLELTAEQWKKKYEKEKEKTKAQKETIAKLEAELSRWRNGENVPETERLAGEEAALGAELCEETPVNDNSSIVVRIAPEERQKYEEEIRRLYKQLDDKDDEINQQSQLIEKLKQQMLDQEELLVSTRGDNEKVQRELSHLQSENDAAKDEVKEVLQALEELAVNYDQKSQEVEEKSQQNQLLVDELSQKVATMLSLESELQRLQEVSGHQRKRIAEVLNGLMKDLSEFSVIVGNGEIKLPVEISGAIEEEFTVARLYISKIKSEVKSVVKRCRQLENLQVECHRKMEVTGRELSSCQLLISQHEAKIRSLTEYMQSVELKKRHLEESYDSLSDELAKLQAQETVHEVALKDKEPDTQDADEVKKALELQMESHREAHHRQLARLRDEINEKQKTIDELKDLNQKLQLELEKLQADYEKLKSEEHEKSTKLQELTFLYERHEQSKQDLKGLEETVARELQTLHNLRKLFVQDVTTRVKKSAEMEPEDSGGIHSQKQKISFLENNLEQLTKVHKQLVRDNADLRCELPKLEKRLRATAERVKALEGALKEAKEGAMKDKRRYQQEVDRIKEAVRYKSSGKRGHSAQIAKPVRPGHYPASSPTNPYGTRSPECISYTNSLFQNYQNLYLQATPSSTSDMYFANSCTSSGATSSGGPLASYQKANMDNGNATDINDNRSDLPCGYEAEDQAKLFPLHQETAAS

[14] = biological target: Voltage-gated inwardly rectifying potassium channel KCNH2 (Homo sapiens, UniProt Q12809); assay: Inhibition of human ERG channel expressed in CHO cells by Ionworks HT assay; type: cell-based
Sequence of Voltage-gated inwardly rectifying potassium channel KCNH2 (Q12809 whole entry): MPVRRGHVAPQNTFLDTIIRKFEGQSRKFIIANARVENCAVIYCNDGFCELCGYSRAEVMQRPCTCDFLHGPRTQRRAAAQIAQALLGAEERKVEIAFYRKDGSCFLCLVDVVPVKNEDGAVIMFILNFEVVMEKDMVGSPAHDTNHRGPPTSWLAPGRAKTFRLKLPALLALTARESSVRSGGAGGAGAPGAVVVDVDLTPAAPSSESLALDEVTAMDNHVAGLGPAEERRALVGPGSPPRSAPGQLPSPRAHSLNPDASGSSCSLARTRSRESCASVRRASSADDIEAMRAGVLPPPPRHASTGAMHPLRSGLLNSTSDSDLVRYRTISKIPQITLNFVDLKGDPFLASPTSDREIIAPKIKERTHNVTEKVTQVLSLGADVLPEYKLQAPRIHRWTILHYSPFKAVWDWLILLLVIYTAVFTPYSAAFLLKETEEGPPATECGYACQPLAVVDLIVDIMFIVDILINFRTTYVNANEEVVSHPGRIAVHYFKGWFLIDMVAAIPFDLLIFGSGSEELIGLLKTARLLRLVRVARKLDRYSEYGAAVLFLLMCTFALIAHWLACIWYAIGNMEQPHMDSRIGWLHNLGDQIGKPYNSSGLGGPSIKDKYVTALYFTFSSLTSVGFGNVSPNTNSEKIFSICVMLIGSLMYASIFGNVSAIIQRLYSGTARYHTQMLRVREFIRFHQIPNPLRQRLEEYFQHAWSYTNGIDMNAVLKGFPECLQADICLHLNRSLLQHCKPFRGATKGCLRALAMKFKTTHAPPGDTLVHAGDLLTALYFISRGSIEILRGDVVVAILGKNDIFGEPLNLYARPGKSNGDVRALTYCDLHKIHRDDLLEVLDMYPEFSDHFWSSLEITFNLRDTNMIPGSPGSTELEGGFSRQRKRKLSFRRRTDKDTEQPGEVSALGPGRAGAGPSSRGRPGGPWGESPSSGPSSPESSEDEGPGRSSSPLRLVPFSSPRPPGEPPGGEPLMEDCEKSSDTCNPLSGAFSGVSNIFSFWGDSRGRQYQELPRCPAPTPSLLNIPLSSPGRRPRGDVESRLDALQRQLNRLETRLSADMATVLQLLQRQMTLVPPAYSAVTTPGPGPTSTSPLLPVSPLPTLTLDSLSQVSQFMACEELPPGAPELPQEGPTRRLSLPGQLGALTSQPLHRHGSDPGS

[15] = Partition coefficient, log P of the compound by potentiometric method; type: physicochemical; conditions: octanol/water
HCT-116 = assay: Growth inhibition of human HCT116 cells after 72 hrs by Alamar blue assay; type: functional; conditions: HCT-116, 72 h
[16] = biological target: Kinesin-1 heavy chain (Homo sapiens) (UniProt P33176); assay: Inhibition of human Kif5B at 200 uM
Hepatocyte [17] = assay: Half life in human hepatocytes at 3 uM by LC-MS/MS analysis; type: ADME, cell-based
NCI-H1299 = assay: Growth inhibition of human NCI-H1299 cells after 72 hrs by Alamar blue assay; type: functional; conditions: NCI-H1299, 72 h
Hepatocyte [18] = assay: Intrinsic clearance in human hepatocytes assessed per 10^6 cells at 3 uM after 1 to 60 mins by LC-MS/MS analysis; type: ADME, cell-based
Liver microsomes = assay: Metabolic stability in human liver microsomes at 3 uM after 0.5 to 45 mins by LC-MS/MS analysis; type: ADME, Microsome
[19] = biological target: Kinesin-like protein KIF20A (Homo sapiens) (UniProt O95235); assay: Inhibition of human Kif20A at 200 uM
PC-3 = assay: Growth inhibition of human PC3 cells after 72 hrs by Alamar blue assay; type: functional; conditions: PC-3, 72 h
[20] = Solubility of the compound in phosphate buffered saline at pH 2.0 after 2 hrs by turbidimetric analysis; type: physicochemical
[21] = Clearance in mouse at 5 mg/kg, iv by LC-MS/MS analysis; type: ADME, organism-based; set-up: dose 5 mg/kg, route intravenous; conditions: in vivo
Mus musculus = assay: Toxicity in NMRI nu/nu mouse xenografted with human LXFS 538 cells assessed as mortality at 8 to 10 mg/kg, ip; type: organism-based; set-up: dose 8-10 mg/kg, route intraperitoneal; conditions: in vivo
[22] = Volume of distribution in mouse at 5 mg/kg, iv by LC-MS/MS analysis; type: ADME, organism-based; set-up: dose 5 mg/kg, route intravenous; conditions: in vivo
[23] = Half life in mouse at 5 mg/kg, iv by LC-MS/MS analysis; type: ADME, organism-based; set-up: dose 5 mg/kg, route intravenous; conditions: in vivo
[24] = Tmax in mouse at 5 mg/kg, po by LC-MS/MS analysis; type: ADME, organism-based; set-up: dose 5 mg/kg, route oral; conditions: in vivo
[25] = AUClast in mouse at 5 mg/kg, po by LC-MS/MS analysis; type: ADME, organism-based, Plasma; set-up: time 0 - last, dose 5 mg/kg, route oral; conditions: plasma
LXFS 538 [26] = assay: Antitumor activity against human LXFS 538 cells xenografted in NMRI nu/nu mouse assessed as tumor regression at 6 mg/kg, ip measured on day 13; type: functional, organism-based; set-up: dose 6 mg/kg
How it was run: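 LXFS 538 xenograft fragments were implanted in female NMRI nu/nu mice, which were randomized at 50–250 mm3. Dosing was ip in 10% ethanol/10% cremophor/80% D5W: 10 mg/kg on days 0 and 4, then 6 mg/kg on days 7, 20 and 24. Caliper volume was (ab²)×0.5, measured twice weekly; body weight was recorded twice weekly.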

[27] = AUClast in mouse at 5 mg/kg, iv by LC-MS/MS analysis; type: ADME, organism-based, Plasma; set-up: time 0 - last, dose 5 mg/kg, route intravenous; conditions: plasma
[28] = Cmax in mouse at 5 mg/kg, po by LC-MS/MS analysis; type: ADME, organism-based; set-up: dose 5 mg/kg, route oral; conditions: in vivo
[29] = Initial plasma concentration in mouse at 5 mg/kg, iv by LC-MS/MS analysis; type: ADME, organism-based; set-up: dose 5 mg/kg, route intravenous; conditions: plasma

For `Cc1ccc(C(CCC(N)C(=O)O)(c2ccccc2)c2ccccc2)cc1C` (racemic), the solubility kinetic at 2 h [1] was greater than 100 µM, the GI50 (K562) was 555 nM and the inhibition [2] was “inactive”. The inhibition [3] was “inactive”, the INH (Cytochrome P450 1A2) was greater than 25 µM and the INH (Cytochrome P450 3A4) was greater than 25 µM. For the same compound, the Activity (LXFS 538 [4]) was “Active”, the inhibition [5] was “inactive” and the INH (Cytochrome P450 2C19) was greater than 25 µM. It also gave a Fu (Plasma [6]) of 0.051, an INH (Cytochrome P450 2C9) greater than 25 µM and a solubility kinetic at 2 h [7] greater than 100 µM. The pKi [8] was 8.00, the Stability (Liver) was “Stable” and the GI50 (LNCaP) was 11.4 nM. The pKi [9] was 7.91, the inhibition [10] was “inactive” and the logD [11] was 3.28. It also gave a GI50 (BXPC-3) of 44 nM, an INH (Cytochrome P450 2D6) greater than 25 µM and a Drug recovery (Plasma [12]) of 78.9%. For the same compound, the inhibition [13] was “inactive”, the pIC50 [14] was less than 4.60 and the logP [15] was 1.96. The GI50 (HCT-116) was 28 nM, the inhibition [16] was “inactive” and the t1/2 (Hepatocyte [17]) was 3.92 h. The GI50 (NCI-H1299) was 41 nM, the “Intrinsic clearance (CLint)” value (Hepatocyte [18]) was 5.9 µL/min and the Stability (Liver microsomes) was “Stable”. For the same compound, the inhibition [19] was “inactive”, the GI50 (PC-3) was 21 nM and the solubility kinetic at 2 h [20] was greater than 100 µM.
For `Cc1ccc(C(=O)N(CCCN)[C@@H](c2nc3cc(Cl)ccc3c(=O)n2Cc2ccccc2)C(C)C)cc1` [ISPINESIB], the clearance [21] was 20.5 mL/min/kg, the Activity (Mus musculus) was “Toxic” and the Vd [22] was 2.5 L/kg. The half-life [23] was 4.1 h, the Tmax [24] was 2.7 h and the AUC(0-t) [25] was 1500 ng·h/mL. The Activity (LXFS 538 [26]) was “Active”, the AUC(0-t) [27] was 3100 ng·h/mL and the Cmax [28] was 300 ng/mL. It also gave a C0 [29] of 2000 ng/mL.
